ChEMBL document CHEMBL5104115, “Design, synthesis of novel triptolide-glucose conjugates targeting glucose Transporter-1 and their selective antitumor effect” (Eur J Med Chem, 2022)
Activity calls are given as the source filed them. The calls are words filed in the database; no cut-off is given here.

Experiments:
[1] = Toxicity in BALB/c nude mouse xenografted with human NCI-H1975 cells assessed as loss of body weight at 1 to 2 mg/kg administered ip, qd for 2 weeks measured every 3 days; details: in vivo, 336 h
[2] = system: NCI-H460; assay: Induction of apoptosis in human NCI-H460 cells assessed as necrotic cells at 1 uM measured after 48 hrs by Annexin V-FITC/PI staining method (reference value: 1.62%); format: functional
[3] = AUC (0 to 3 hrs) in NCI-H1975 tumor bearing nude mouse model serum at 1 mg/kg, iv; format: ADME, organism-based; set-up: time < 3 hr, dose 1 mg/kg, route iv
[4] = Cytotoxicity against human L02 cells incubated for 72 hrs by MTT assay; format: toxicity, cell-based
Outline: (§1)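 Cells seeded at 4000/well, incubated overnight, then exposed to a range of concentrations, or DMSO vehicle, for 72 h. MTT (5 mg/mL solution) added for 4 h and formazan dissolved in DMSO. Absorbance read at 570 nm, and IC50 derived from the curves. Tumor lines were grown in RPMI 1640; HUVEC, HaCaT and LO2 were grown in DMEM, each with 10% FBS at 37 °C and 5% CO2.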

[5] = Drug distribution in NCI-H1975 tumor bearing nude mouse model assessed as tumor to heart ratio of triptolide metabolite at 2 mg/kg, iv by LC-MS analysis; format: ADME, organism-based; details: in vivo
Outline: (§2)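 NCI-H1975 xenograft mice, tumors about 500 mm3, 3 per group, fasted 12 h with water available. Given 2 mg/kg iv and sacrificed 1 h later. Heart, liver, lung, kidney and tumor weighed and flash-frozen. 1.0 g tissue homogenized in 2.0 mL saline, methanol-precipitated, reconstituted. Parent, triptolide succinate and triptolide measured by LC-MS; tumor/organ ratios calculated.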

[6] = MRT (0 to 3 hrs) in NCI-H1975 tumor bearing nude mouse model serum at 1 mg/kg, iv; format: ADME, organism-based
[7] = Stability in mouse serum measured after 8 hrs by HPLC analysis; format: ADME, cell-free
[8] = system: NCI-H460; assay: Induction of apoptosis in human NCI-H460 cells assessed as viable cells at 50 uM measured after 48 hrs by Annexin V-FITC/PI staining method (reference value: 86.7%); format: functional; details: read-out: Activity
[9] = Cytotoxicity against HUVEC incubated for 72 hrs by MTT assay; format: toxicity, cell-based; details: human, HUVEC cells
Outline: as §1

[10] = system: NCI-H1975; assay: Cytotoxicity against Glut1 knocked down human NCI-H1975 cells transfected with KD2 assessed as decrease in cell viability incubated for 72 hrs by MTT assay; format: functional, cell-based; details: NCI-H1975, 72 h
Outline: (§3)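 Stable Glut-1 knockdown (KD1, KD2, vector KD V) or overexpression (OE, vector OE V) NCI-H1975 cells made by 12 h lentiviral infection, 72 h culture, then 14 days puromycin selection; Glut-1 confirmed by Western blot. Cells seeded at 4000/well overnight, dosed over a concentration range or DMSO for 72 h. MTT read at 570 nm; IC50 from ≥3 replicates.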

[11] = Toxicity in BALB/c nude mouse xenografted with human NCI-H1975 cells assessed as morphological change in kidney at 1 to 2 mg/kg administered ip, qd for 2 weeks; details: in vivo, 336 h
[12] = Cytotoxicity against HUVEC transfected with OE V overexpressing Glut1assessed as decrease in cell viability incubated for 72 hrs by MTT assay; format: toxicity, cell-based; details: human, HUVEC cells transfected with OE V overexpressing Glut1
Outline: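 HUVEC kept in DMEM with 10% FBS, made to overexpress Glut-1 (OE) or carry vector (OE V) by lentiviral infection and puromycin selection for 14 days, with Western blot check. Seeded at 4000 cells/well, treated over a concentration range or DMSO for 72 h, then MTT at 570 nm. IC50 taken from at least three replicates.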

[13] = Toxicity in BALB/c nude mouse xenografted with human NCI-H1975 cells assessed as morphological changes in testis at 1 mg/kg administered ip, qd for 2 weeks; details: in vivo, 336 h
[14] = system: NCI-H1975; assay: Cytotoxicity against human NCI-H1975 cells transfected with OE V overexpressing Glut1assessed as decrease in cell viability incubated for 72 hrs by MTT assay; format: functional, cell-based; details: NCI-H1975, 72 h
Outline: as §3

[15] = Toxicity in BALB/c nude mouse xenografted with human NCI-H1975 cells assessed as morphological change in heart at 1 to 2 mg/kg administered ip, qd for 2 weeks; details: in vivo, 336 h
[16] = Drug distribution in NCI-H1975 tumor bearing nude mouse model assessed as tumor to liver ratio of triptolide metabolite at 2 mg/kg, iv by LC-MS analysis; format: ADME, organism-based; details: in vivo
Outline: as §2

[17] = system: SW-620; assay: Cytotoxicity against human SW-620 cells incubated for 72 hrs by MTT assay; format: functional, cell-based; details: SW-620, 72 h
Outline: as §1

[18] = system: NCI-H460; assay: Cytotoxicity against human NCI-H460 cells incubated for 72 hrs by MTT assay; format: functional, cell-based; details: NCI-H460, 72 h
Outline: as §1

[19] = system: NCI-H1975; assay: Cytotoxicity against human NCI-H1975 cells transfected with OE overexpressing Glut1assessed as decrease in cell viability incubated for 72 hrs by MTT assay; format: functional, cell-based; details: NCI-H1975, 72 h
Outline: as §3

[20] = Drug distribution in NCI-H1975 tumor bearing nude mouse model assessed as tumor to kidney ratio of triptolide metabolite at 2 mg/kg, iv by LC-MS analysis; format: ADME, organism-based; details: in vivo
Outline: as §2

[21] = system: NCI-H1975; assay: Antitumor activity against human NCI-H1975 cells xenografted in BALB/c nude mouse assessed as tumor growth inhibition at 2 mg/kg, ip, qd for 2 weeks relative to control; details: NCI-H1975, 336 h, read-out: TGI
[22] = system: NCI-H1975; assay: Cytotoxicity against human NCI-H1975 cells incubated for 72 hrs by MTT assay; format: functional, cell-based; details: NCI-H1975, 72 h
Outline: as §1

[23] = system: MDA-MB-231; assay: Cytotoxicity against human MDA-MB-231 cells incubated for 72 hrs by MTT assay; format: functional, cell-based; details: MDA-MB-231, 72 h
Outline: as §1

[24] = Toxicity in BALB/c nude mouse xenografted with human NCI-H1975 cells assessed as diarrhea at 1 to 2 mg/kg administered ip, qd for 2 weeks; details: in vivo, 336 h
[25] = Toxicity in BALB/c nude mouse xenografted with human NCI-H1975 cells assessed as morphological change in lung at 1 to 2 mg/kg administered ip, qd for 2 weeks; details: in vivo, 336 h
[26] = system: NCI-H460; assay: Induction of mitochondrial membrane potential loss in human NCI-H460 cells by flow cytometric analysis; format: functional, cell-based
Outline: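 Treated NCI-H460 cells suspended in 1% BSA DPBS and stained with TMRE (from a 1 mM stock) for 20 min in the dark. Cells then washed and resuspended in 1% BSA DPBS. Relative TMRE fluorescence intensity taken as the readout of membrane potential.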

[27] = Toxicity in BALB/c nude mouse xenografted with human NCI-H1975 cells assessed as irregular spermatogenic tubules at 2 mg/kg administered ip, qd for 2 weeks; details: in vivo, 336 h
[28] = system: NCI-H460; assay: Induction of apoptosis in human NCI-H460 cells assessed as viable cells at 1 uM measured after 48 hrs by Annexin V-FITC/PI staining method (reference value: 86.7%); format: functional; details: read-out: Activity

In the case of CC(C)[C@]12O[C@H]1[C@@H]1O[C@]13[C@]1(O[C@H]1C[C@H]1C4=C(CC[C@@]13C)C(=O)OC4)[C@@H]2OC(=O)CCC(=O)O[C@H]1C(O)O[C@H](CO)[C@@H](O)[C@@H]1O (stereo partly drawn), the Activity [1] is reported as “Non-Toxic”, the Activity [2] is reported as 0.85% and the AUC(0-t) at 3 h [3] is reported as 83.6 µM·h. It also gave an IC50 at 72 h [4] of 1320 nM, a Ratio [5] of 7.3 and an MRT last [6] of 33.6 min. The Stability [7] was “Stable”, the viability at 50 µM [8] was 22.7% and the IC50 at 72 h [9] was 8.55 µM. The IC50 [10] was 11.6 µM, the Activity [11] was “Non-Toxic” and the IC50 at 72 h [12] was 9.22 µM. The Activity [13] was “Non-Toxic”, the IC50 [14] was 5.27 µM and the Activity [15] was “Non-Toxic”. For the same compound, the Ratio [16] was 9.3, the IC50 [17] was 1720 nM and the IC50 [18] was 870 nM. The IC50 [19] was 2440 nM, the Ratio [20] was 18.8 and the inhibition in vivo at 2 mg/kg [21] was 90.4%. The IC50 [22] was 2040 nM, the IC50 [23] was 1970 nM and the Activity [24] was “Non-Toxic”. The Activity [25] was “Non-Toxic”, the Activity [26] was “Active” and the Activity [27] was “Toxic”. For the same compound, the viability at 1 µM [28] was 84.6%.
